Legend:
CCRF-CEM = assay: Tested for the inhibitory activity against CCRF CEM T- cell leukemia cells; type: functional, cell-based; settings: Homo sapiens
Outline: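 MTT microtiter tetrazolium assay; CCRF CEM cells seeded at 30 000 cells/well and allowed to attach. Each dose tested in four replicate plates, each with eight DMSO-only control wells.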

Rattus norvegicus = species: Rattus norvegicus; assay: Nuclear count minus the highest cytoplasmic count determined in rat hepatocytes for each cell; type: functional, Hepatocyte
Outline: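 Hepatocytes isolated from F-344 rats (220–300 g), ~5 × 10⁶ cells seeded on coverslips; after 2 h washed, refed with serum-free Williams medium E and exposed together to 10 μCi/mL tritiated thymidine (50–90 Ci/mmol) plus compound in DMSO. Autoradiography after 18–20 h; 20 cells counted per slide, triplicate per concentration, mean ± SD of two experiments. Positive requires net grains >0 with dose response.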

[1] = tested on: DNA topoisomerase II (Bos taurus); assay: Relative potency to cause 90% of topoisomerase II-mediated cleavage of liner 8.4-kb YEPG DNA

Compound	IC50 (CCRF-CEM) [µM]	Net grain counts (Rattus norvegicus)	Relative activity [1]
O=C1c2ccccc2-c2nc3ccccc3n21	68	-7.4	0
O=C1c2ccccc2-c2nc3ccncc3n21	> 200	-10.5	0
Cc1cccc(N)c1N1C(=O)c2ccccc2C1=O	71	-8.7	0
O=C1c2ccccc2C2=Nc3ccc([N+](=O)[O-])cc3CN12	> 150	10.5	0
Nc1ccc2nc3n(c2c1)C(=O)c1ccccc1-3	> 200	-4.4	0
Cc1cccc(N2C(=O)c3ccccc3C2=O)c1[N+](=O)[O-]	> 200	-4.1	0
Cc1cccc2nc3n(c12)C(=O)c1ccccc1-3	> 200	-3.7	0
Nc1ccc2c(c1)CN1C(=O)c3ccccc3C1=N2 [DANIQUIDONE]	14	93.1	–
Cc1cccc2c1nc1n2C(=O)c2ccccc2-1	> 200	-3.5	0
O=C1c2ccccc2-c2nc3ccc(O)cc3n21	> 200	–	0
COc1ccc2nc3n(c2c1)C(=O)c1ccccc1-3	> 200	-3.6	0
COc1ccc(N)c(N2C(=O)c3ccccc3C2=O)c1	> 200	-8.9	0
O=C1c2ccccc2C2=Nc3ccncc3CN12	102	-5.2	0.1
COc1cc([C@@H]2c3cc4c(cc3[C@@H](O[C@@H]3O[C@@H]5CO[C@@H](C)O[C@H]5[C@H](O)[C@H]3O)[C@H]3COC(=O)[C@H]23)OCO4)cc(OC)c1O [ETOPOSIDE]	0.002	-7.5	–
O=C1c2ccccc2C2=Nc3ccccc3CN12	60	-4.5	1
